Source: ChEMBL document CHEMBL1152757, “Stereoselective synthesis and biological evaluation of syn-1-amino-3-[18F]fluorocyclobutyl-1-carboxylic acid as a potential positron emission tomography brain tumor imaging agent” (Bioorg Med Chem, 2009)

Tests used:
[1] = Biodistribution in testis of rat 9L cells implanted Fischer rat at 15 to 30 uCi, iv after 30 mins by gamma-counter; type: ADME, organism-based; settings: in vivo, 0.5 h
Procedure, shortened: (§1)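 Male Fischer 344 rats (125-175 g) implanted intracranially by stereotactic injection of 5 × 10^4 9L gliosarcoma cells. Used 10-12 days after implantation. Tracer given into the tail vein at 15-30 µCi in 0.1-0.3 mL sterile saline. Groups of 4 were sacrificed at 15, 30, 60 and 120 min. Tissues were weighed and gamma-counted against dose standards, and counts decay-corrected to %ID/g (mean ± SD). One-way ANOVA.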

Blood [2] = test: Biodistribution in blood of rat 9L cells implanted Fischer rat at 15 to 30 uCi, iv after 15 mins by gamma-counter; type: ADME, organism-based; settings: in vivo, 0.25 h; procedure, shortened: as §1
Lung [3] = test: Biodistribution in lung of rat 9L cells implanted Fischer rat at 15 to 30 uCi, iv after 60 mins by gamma-counter; type: ADME, organism-based; settings: in vivo, 1 h; procedure, shortened: as §1
Spleen = test: Biodistribution in spleen of rat 9L cells implanted Fischer rat at 15 to 30 uCi, iv after 120 mins by gamma-counter; type: ADME, organism-based; settings: in vivo, 2 h; procedure, shortened: as §1
[4] = Ratio of drug level from tumor to brain of rat 9L cells implanted Fischer rat at 15 to 30 uCi, iv after 30 mins by gamma-counter; type: ADME, organism-based; settings: in vivo, 0.5 h
Procedure, shortened: (§2)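 Male Fischer 344 rats (125-175 g) received intracranial implants of 9L cells (5 × 10^4 cells) and were used 10-12 days later. Tracer was given by tail vein at 15-30 µCi in 0.1-0.3 mL sterile saline. Groups of 4 were killed at each time point. Tissues were weighed and gamma counted against dose standards with decay correction, giving %ID/g (mean). The ratio is tumor %ID/g over normal brain %ID/g.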

Lung [5] = test: Biodistribution in lung of rat 9L cells implanted Fischer rat at 15 to 30 uCi, iv after 30 mins by gamma-counter; type: ADME, organism-based; settings: in vivo, 0.5 h; procedure, shortened: as §1
Pancreas [6] = test: Biodistribution in pancreas of rat 9L cells implanted Fischer rat at 15 to 30 uCi, iv after 60 mins by gamma-counter; type: ADME, organism-based; settings: in vivo, 1 h; procedure, shortened: as §1
Pancreas [7] = test: Biodistribution in pancreas of rat 9L cells implanted Fischer rat at 15 to 30 uCi, iv after 30 mins by gamma-counter; type: ADME, organism-based; settings: in vivo, 0.5 h; procedure, shortened: as §1
Blood [8] = test: Biodistribution in blood of rat 9L cells implanted Fischer rat at 15 to 30 uCi, iv after 30 mins by gamma-counter; type: ADME, organism-based; settings: in vivo, 0.5 h; procedure, shortened: as §1
Pancreas [9] = test: Biodistribution in pancreas of rat 9L cells implanted Fischer rat at 15 to 30 uCi, iv after 15 mins by gamma-counter; type: ADME, organism-based; settings: in vivo, 0.25 h; procedure, shortened: as §1
Liver [10] = test: Biodistribution in liver of rat 9L cells implanted Fischer rat at 15 to 30 uCi, iv after 120 mins by gamma-counter; type: ADME, organism-based; settings: in vivo, 2 h; procedure, shortened: as §1
Kidney = test: Biodistribution in kidney of rat 9L cells implanted Fischer rat at 15 to 30 uCi, iv after 15 mins by gamma-counter; type: ADME, organism-based; settings: in vivo, 0.25 h; procedure, shortened: as §1
Brain [11] = test: Biodistribution in brain of rat 9L cells implanted Fischer rat at 15 to 30 uCi, iv after 60 mins by gamma-counter; type: ADME, organism-based; settings: in vivo, 1 h; procedure, shortened: as §1
[12] = Biodistribution in testis of rat 9L cells implanted Fischer rat at 15 to 30 uCi, iv after 60 mins by gamma-counter; type: ADME, organism-based; settings: in vivo, 1 h; procedure, shortened: as §1
Bone [13] = test: Biodistribution in bone of rat 9L cells implanted Fischer rat at 15 to 30 uCi, iv after 15 mins by gamma-counter; type: ADME, organism-based, Bone element; settings: in vivo, 0.25 h; procedure, shortened: as §1
[14] = Biodistribution in testis of rat 9L cells implanted Fischer rat at 15 to 30 uCi, iv after 120 mins by gamma-counter; type: ADME, organism-based; settings: in vivo, 2 h; procedure, shortened: as §1
[15] = Biodistribution in tumor of rat 9L cells implanted Fischer rat at 15 to 30 uCi, iv after 15 mins by gamma-counter; type: ADME, organism-based, Neoplasm; settings: in vivo, 0.25 h; procedure, shortened: as §1
Liver [16] = test: Biodistribution in liver of rat 9L cells implanted Fischer rat at 15 to 30 uCi, iv after 30 mins by gamma-counter; type: ADME, organism-based; settings: in vivo, 0.5 h; procedure, shortened: as §1
Brain [17] = test: Biodistribution in brain of rat 9L cells implanted Fischer rat at 15 to 30 uCi, iv after 15 mins by gamma-counter; type: ADME, organism-based; settings: in vivo, 0.25 h; procedure, shortened: as §1
Heart [18] = test: Biodistribution in heart of rat 9L cells implanted Fischer rat at 15 to 30 uCi, iv after 15 mins by gamma-counter; type: ADME, organism-based; settings: in vivo, 0.25 h; procedure, shortened: as §1
[19] = Biodistribution in tumor of rat 9L cells implanted Fischer rat at 15 to 30 uCi, iv after 120 mins by gamma-counter; type: ADME, organism-based, Neoplasm; settings: in vivo, 2 h; procedure, shortened: as §1
Liver [20] = test: Biodistribution in liver of rat 9L cells implanted Fischer rat at 15 to 30 uCi, iv after 60 mins by gamma-counter; type: ADME, organism-based; settings: in vivo, 1 h; procedure, shortened: as §1
Heart [21] = test: Biodistribution in heart of rat 9L cells implanted Fischer rat at 15 to 30 uCi, iv after 120 mins by gamma-counter; type: ADME, organism-based; settings: in vivo, 2 h; procedure, shortened: as §1
Bone [22] = test: Biodistribution in bone of rat 9L cells implanted Fischer rat at 15 to 30 uCi, iv after 120 mins by gamma-counter; type: ADME, organism-based, Bone element; settings: in vivo, 2 h; procedure, shortened: as §1
Muscle tissue = test: Biodistribution in muscle of rat 9L cells implanted Fischer rat at 15 to 30 uCi, iv after 60 mins by gamma-counter; type: ADME, organism-based; settings: in vivo, 1 h; procedure, shortened: as §1
9L = test: Drug uptake in rat 9L cells assessed as intracellular accumulation after 30 mins measured per 5 x 10^5 cells by gamma-counter; type: ADME, cell-based; settings: 0.5 h
Procedure, shortened: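 9L cells were grown in DMEM with 10% FCS and penicillin/streptomycin, then trypsinized and washed twice in HBSS. About 5 × 10^5 cells received 5 µCi tracer in amino acid-free HBSS for 30 min at 37 °C, without or with 10 mM BCH (L-type inhibitor). Cells were centrifuged and rinsed twice with ice-cold HBSS, then gamma-counted with decay correction. Uptake expressed as % of standard per 5 × 10^5 cells. Triplicates, 1-way ANOVA.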

[23] = Ratio of drug level from tumor to brain of rat 9L cells implanted Fischer rat at 15 to 30 uCi, iv after 120 mins by gamma-counter; type: ADME, organism-based; settings: in vivo, 2 h; procedure, shortened: as §2

With `N[C@]1(C(=O)O)C[C@H]([18F])C1` the Drug uptake [1] was 0.27 % ID/g, the Drug uptake (Blood [2]) was 0.36 % ID/g and the Drug uptake (Lung [3]) was 0.42 % ID/g. The Drug uptake (Spleen) was 0.4 % ID/g, the Ratio [4] was 11.5 and the Drug uptake (Lung [5]) was 0.57 % ID/g. The Drug uptake (Pancreas [6]) was 2.83 % ID/g, the Drug uptake (Pancreas [7]) was 3.36 % ID/g and the Drug uptake (Blood [8]) was 0.37 % ID/g. It also gave a Drug uptake (Pancreas [9]) of 2.37 % ID/g, a Drug uptake (Liver [10]) of 0.4 % ID/g and a Drug uptake (Kidney) of 0.76 % ID/g. It also gave a Drug uptake (Brain [11]) of 0.2 % ID/g, a Drug uptake [12] of 0.27 % ID/g and a Drug uptake (Bone [13]) of 0.25 % ID/g. The Drug uptake [14] was 0.21 % ID/g, the Drug uptake [15] was 1.4 % ID/g and the Drug uptake (Liver [16]) was 0.6 % ID/g. The Drug uptake (Brain [17]) was 0.2 % ID/g, the Drug uptake (Heart [18]) was 0.43 % ID/g and the Drug uptake [19] was 1.93 % ID/g. It also gave a Drug uptake (Liver [20]) of 0.41 % ID/g, a Drug uptake (Heart [21]) of 0.3 % ID/g and a Drug uptake (Bone [22]) of 0.2 % ID/g. It also gave a Drug uptake (Muscle tissue) of 0.42 % ID/g, a Drug uptake (9L) of 15.8 %ID and a Ratio [23] of 7.7.
